Bioassay records deposited in PubChem BioAssay by NMMLSC.
The list is not random: actives were taken first. Their share in the collection is about 2.5%.
MEKK2mut PB1 HTS: signal of MEK5 binding to mutant human MEKK2 PB1 domain. 290,000 tested, 0.35% active. percent response, % at 10 µM. AID 1530. bead flow cytometry, Alexa488-MEK5 binding to MEKK2 mutant; in the data active = percent response above about 24%, passing the limit was not always enough
MEKK2 WT-MEK5: raises or lowers MEK5 binding to wildtype human MEKK2 PB1 domain; binding response (% of control), % at 10 µM; AID 1531; bead flow cytometry, Alexa488-MEK5 binding to MEKK2 WT; actives lie on both sides; 290,000 tested, 1.1% active; in the data active = binding response below about 67% or above about 130%
MEKK3 PB1 HTS: MEKK3-MEK5 PB1 interaction, increase or decrease | Q99759 | bead-based flow cytometry, Alexa488-MEK5 binding to MEKK3; actives lie on both sides; 0 = blocked by unlabeled MEK5, 100 = vehicle | binding response (% of control), % at 10 µM | 290,000 tested, 1.4% active;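 active = binding response more than 3 SD above or below the average of its plate-row segment, actives on both sides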;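 also: Alexa488 bead fluorescence after subtracting the streptavidin-only scavenger bead signal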
Target sequence (Q99759 whole entry, looked up): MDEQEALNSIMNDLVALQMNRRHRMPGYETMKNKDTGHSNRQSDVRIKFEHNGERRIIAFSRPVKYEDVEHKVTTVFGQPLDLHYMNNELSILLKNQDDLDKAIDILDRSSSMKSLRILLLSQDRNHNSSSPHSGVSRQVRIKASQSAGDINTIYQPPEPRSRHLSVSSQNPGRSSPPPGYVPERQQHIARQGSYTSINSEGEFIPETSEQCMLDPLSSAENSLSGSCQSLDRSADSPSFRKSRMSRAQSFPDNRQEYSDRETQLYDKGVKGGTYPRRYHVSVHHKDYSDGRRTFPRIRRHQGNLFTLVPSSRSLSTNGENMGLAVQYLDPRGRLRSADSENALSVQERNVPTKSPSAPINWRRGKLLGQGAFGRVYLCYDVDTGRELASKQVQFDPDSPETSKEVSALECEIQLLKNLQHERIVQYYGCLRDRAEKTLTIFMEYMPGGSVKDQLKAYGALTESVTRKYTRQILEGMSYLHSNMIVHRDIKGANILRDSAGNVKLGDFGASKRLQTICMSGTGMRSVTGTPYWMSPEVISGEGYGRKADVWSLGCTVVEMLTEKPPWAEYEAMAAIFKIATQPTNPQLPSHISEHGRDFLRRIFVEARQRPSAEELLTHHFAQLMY
Efflux pump inh: blocks antifungal efflux pumps in multiplex yeast assay. 330,000 tested, 0.44% active. inhibition, % at 10 µM. S. cerevisiae Candida pump triplex, Nile Red efflux. AID 485275;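 active = plate passing quality check with inhibition over a set limit, or well fluorescence over plate mean plus 4 SD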;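 also: Nile Red retained in pooled yeast measured as flow cytometry median fluorescence; 0% = buffer negative control and 100% = Enniatin B positive control; higher means more Nile Red kept so more efflux inhibition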
ABCG2 block: inhibitors of human ABCG2 transporter, ABCB1 counter-screen; 190,000 tested, 0.1% active; Q9UNQ0; AID 1325; IgMXP3 cells, JC-1 efflux, flow cytometry; inhibition, % at 6.6 µM;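 active = inhibition above 80%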;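 also: 0% = DMSO and 100% = nicardipine control wells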
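Test system: ABCG2 IgMXP3 and barcoded ABCB1 CCRF-Adr cell mix; Schedule: cells with compound and JC-1, 10 min at 25 °C, rotating, no wash; Technique: flow cytometry of retained JC-1 fluorescence; Measure: % inhibition of efflux relative to nicardipine and DMSO; Controls: nicardipine high and DMSO low controls.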
ABCB1 inh: inhibitors of human ABCB1 transporter, ABCG2 counter-screen; inhibition, % at 6.6 µM; P08183; AID 1326; 190,000 tested, 0.067% active; CCRF-Adr cells, JC-1 efflux, flow cytometry; in the data active = inhibition above about 40%;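 also: 0% = vehicle and 100% = reference inhibitor; higher value means more JC-1 retained so stronger ABCB1 efflux block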
MEKK2wt confirm: raises or lowers MEK5 binding to wildtype human MEKK2, retest; shares compounds with MEKK3 PB1 HTS; bead flow cytometry, Alexa488-MEK5 binding to MEKK2 WT; actives lie on both sides; binding response (% of control), % at 10 µM; 5,900 tested, 2.4% active; in the data active = binding response below about 16% or above about 210%; inactive = in between
MEKK2mut-MEK5: signal of MEK5 binding to mutant human MEKK2, retest. shares compounds with MEKK3 PB1 HTS. bead flow cytometry, Alexa488-MEK5 binding to MEKK2 mutant. percent response, % at 10 µM. 5,900 tested, 2% active; in the data active = percent response mostly above about 71%, no sharp cut-off; inactive = mostly below about 38%;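 also: higher means compound restores mutant binding toward wildtype level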
MEKK3-MEK5 inh: confirmation of inhibitors of MEK5 binding to human MEKK3; shares compounds with MEKK3 PB1 HTS; bead flow cytometry, Alexa488-MEK5 binding to MEKK3; stronger effect = lower value; binding response (% of control), % at 10 µM; 5,900 tested, 1.8% active;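 active = binding response below 72% of control, or above a set upper limit, though filed actives all read lower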;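 also: 100% = DMSO only wells and 0% = binding blocked by excess unlabeled MEK5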
The depositor's hits bear a star; / = no result shown; [ ] = remark or other dose.

SMILES	MEKK2mut PB1 HTS	MEKK2 WT-MEK5	MEKK3 PB1 HTS	Efflux pump inh	ABCG2 block	ABCB1 inh	MEKK2wt confirm	MEKK2mut-MEK5	MEKK3-MEK5 inh
CSc1ccc(CN2CCC(Oc3ccc(C(=O)N4CCCC4)cc3)CC2)cc1	-5	104	96	0	/	/	/	/	/
Cc1cccc(-c2nc3c(c(SCC(=O)N4CCCC4)n2)COC(C)(C)C3)c1	0	97	95	0	/	/	/	/	/
CSCCC(NC(=O)c1ccccc1)C(=O)N1CCN(C(c2ccccc2)c2ccccc2)CC1 (centres undefined)	-7	89	98	1	/	/	/	/	/
CCc1cccc(NS(=O)(=O)c2c(C)[nH]c(=O)[nH]c2=O)c1	1	103	104	0	/	/	/	/	/
O=C(Nc1ccccc1)c1cccc(C(F)(F)F)c1	1	108	144*	0	11	1	104	1	105
CCOC(=O)c1c(C)[nH]c(C(=O)CSc2nccc(C)n2)c1C	-2	96	97	0	58	1	/	/	/
O=C(O)C1CC(=O)N(c2ccc(OCc3ccccc3)cc2)C1 (centres undefined)	-3	76	72*[inhibitor]	0	1	0	103	-1	101
O=C(NC(N1CCOCC1)C(Cl)(Cl)Cl)c1ccccc1Cl (centres undefined)	-6	55*[inhibitor]	84	0	-1	0	106	8	107
Cc1ccc2nc(/N=C(\N)NC(=O)NC3CCCCC3)nc(C)c2c1	25	141*	103	0	/	/	135	27	108
COc1ccccc1CNC(=S)Nc1ccc2nc(N3CCN(C)CC3)cc(C)c2c1	22	138*	105	0	-1	0	141	9	101
CCc1ccc2c(CN3CCN(S(=O)(=O)c4ccccc4F)CC3)cc(=O)oc2c1	/	/	/	0	/	/	/	/	/
COCCn1c(=NC(=O)C(C)(C)C)sc2cc([N+](=O)[O-])ccc21	-1	95	72*[inhibitor]	0	4	0	101	-1	101
CCN=C1NN=C(c2cc(C)n(CCc3ccccc3)c2C)CS1	12	130	106	/	5	1	/	/	/
CCN(CC)S(=O)(=O)c1cccc(NC(=O)CNc2cccc(S(=O)(=O)N3CCOCC3)c2)c1	/	/	/	0	/	/	/	/	/
CC1CCc2c(C(=O)Nc3nccs3)csc2C1 (centres undefined)	8	108	100	0	-5	-5	/	/	/
Cc1c(N=c2c(=O)c3ccccc3c2=O)c(=O)n(-c2ccccc2)n1C	1	96	99	0	0	0	/	/	/
O=C(Cc1cccs1)N/N=C/C=C/c1ccccc1	0	104	129*	0	12	1	104	0	104
COc1ccccc1CC(=O)Nc1ccccc1O	7	100	99	0	9	2	/	/	/
CCOC(=O)c1c(NC(=O)CSc2nc3nc(C)cc(C)n3n2)sc(CC)c1C	-2	92	92	0	39	8	/	/	/
CC1CN(C(=O)CCc2cc(C(C)(C)C)c(O)c(C(C)(C)C)c2)CC(C)O1 (centres undefined)	6	109	102	0	/	/	/	/	/
CCc1cc2ccc(OC)cc2nc1SCC(=O)Nc1cc(C)on1	5	117	123*	0	3	0	98	-1	103
CCC(C)Sc1ccc([C@@H]2[C@@H]3C(=O)N(CC)C(=O)[C@@H]3[C@]3(C(=O)OC)CCCCN23)cc1 (some centres undefined)	/	/	/	0	/	/	/	/	/
Cc1cc(C)cc(NC(=O)CSc2nc3c(oc4ccccc43)c(=O)n2-c2ccccc2)c1	0	98	124	0	0	0	/	/	/
CCOc1ccc(=O)n(-c2ccccc2)n1	3	102	113	0	6	1	/	/	/
CC(=O)Nc1ccc(SCCN2CC[C@@H](C)CCC2=O)cc1	/	/	/	0	/	/	/	/	/
SMILES	MEKK2mut PB1 HTS	MEKK2 WT-MEK5	MEKK3 PB1 HTS	Efflux pump inh	ABCG2 block	ABCB1 inh	MEKK2wt confirm	MEKK2mut-MEK5	MEKK3-MEK5 inh
CN1CCc2c(c3c(n2C)CCN(C)[C@H]3c2ccccc2F)[C@@H]1c1ccccc1F	10	113	103	/	0	0	/	/	/
COc1ccc(OC)c(NC(=O)CSc2nc3nc(C)cc(C)n3n2)c1	/	/	/	0	/	/	/	/	/
CCCC(=O)Nc1cccc(-c2nc3ccccc3c(=O)o2)c1	-6	94	96	0	3	0	/	/	/
CN1CCN(c2nc3cc(C(F)(F)F)ccc3n3cccc23)CC1	4	140*	103	0	/	/	135	19	109
COc1ccc(CCNCc2cc(C)n(-c3ccc(OC)cc3)c2C)cc1	61*	184*	97	3	/	/	148	22	99
O=C(CNc1ccccc1)N/N=C/c1ccc([N+](=O)[O-])cc1	0	106	134*	0	1	-1	100	3	102
N#CC1=C(N)OC(c2ccccc2)=C(C#N)C1c1ccc2c(c1)OCO2 (centres undefined)	6	122	133*	0	-2	0	103	4	92
Cc1cccc(C)c1NC(=S)N(C)CCc1ccccn1	0	103	129*	0	-1	0	105	1	101
CC(C)(C)OC(=O)N[C@H](/C=C/c1ccccc1)C(=O)OC(C)(C)C	/	/	/	0	/	/	/	/	/
CC(C)NC(=O)c1cc(-n2cnnc2)ccc1Cl	6	104	102	0	1	1	/	/	/
CSCC[C@H](NC(=O)c1cccc(S(=O)(=O)N2CCN(C)CC2)c1)c1nc2ccccc2[nH]1	/	/	/	0	/	/	/	/	/
COc1ccc(/C=N/NC(=O)CCc2n[nH]c(=O)[nH]c2=O)cc1OC	0	106	129*	0	-5	0	110	14	108
O=C(NCc1ccc2c(c1)OCO2)C(C(=O)c1ccccc1)n1cc(Cl)ccc1=O (centres undefined)	1	106	132*	5	5	1	101	-3	102
CCN(CC)c1ccc(-n2c(O)c(C=C3N=c4ccccc4=N3)sc2=S)cc1	0	99	153*	0	-7	-1	97	5	105
COc1cc(CCC(=O)Nc2ccc(Br)c(C(F)(F)F)c2)cc(OC)c1OC	0	112	151*	0	7	0	105	1	102
Cc1ccc(NC(=O)N(Cc2cccs2)Cc2cc3cc4c(cc3[nH]c2=O)OCO4)cc1	0	104	130*	0	-6	-1	91	-8	96
